Read-outs that look alike come from different tables or passages of the source.
What was measured:
[1] = ANS fluorescence in the presence of BclXL; format: binding; details: for ANS fluorescence enhancement: 5μM BclXL, excess ANS, excitation 375nm, 25 °C
Outline: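 Full-length human BclXL (residues 1–233, N-His, E. coli-expressed, Ni-NTA purified) at 5 μM with excess ANS in 50 mM acetate pH 4, phosphate pH 6, Tris pH 8 or CAPS pH 10. 25 °C; excitation 375 nm; emission 400–600 nm; 2.5-nm bandwidths. ANS-alone background subtracted. Enhancement = (Φ−Φo)/Φo × 100%, where Φ is the integrated spectral area. At least three repeats.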

[2] = format: physicochemical; details: 50μM BclXL, 1°C/min

full-length BclXL: Full-length human BclXL (residues 1-233), N-terminal His-tag, expressed in Escherichia coli
ANS emission maximum upon binding to BclXL ([1]; blue-shifted from 515nm in water): around 475 nm | ANS fluorescence enhancement ([1]; pH 4): ~15 fold | ANS fluorescence enhancement ([1]; pH 6): 2 fold | ANS fluorescence enhancement ([1]; pH 8): about 5 fold | ANS fluorescence enhancement ([1]; pH 10): about 5 fold | melting temperature (no melting transition up to) ([2]; pH 4, 50mM buffer, 3atm): > 120 °C | melting temperature (Tm), first transition ([2]; pH 6, attributed to dissociation of dimer into monomers): around 55 °C | melting temperature (Tm), second transition ([2]; pH 6, attributed to unfolding of monomers): ~70 °C | melting temperature (Tm), first transition ([2]; pH 10, dissociation of dimer into monomers): around 60 °C | melting temperature (Tm), second transition ([2]; pH 10, unfolding of monomers): ~90 °C
